Source: ChEMBL document CHEMBL4000209, “Chemical synthesis and biological evaluation of ω-hydroxy polyunsaturated fatty acids” (Bioorg Med Chem Lett, 2017)
Active and inactive are the calls of the source.

Experiments:
[1] = molecular target: Transient receptor potential cation channel subfamily V member 1 (Mus musculus) (UniProt Q704Y3); test: Agonist activity at recombinant mouse TRPV1 expressed in HEK293 cells assessed as increase in calcium influx at 10 uM measured for 380 sec by Fluo-4 dye based FLIPR assay; assay type: cell-based
Chain of Transient receptor potential cation channel subfamily V member 1 (Mus musculus) (Q704Y3 whole entry): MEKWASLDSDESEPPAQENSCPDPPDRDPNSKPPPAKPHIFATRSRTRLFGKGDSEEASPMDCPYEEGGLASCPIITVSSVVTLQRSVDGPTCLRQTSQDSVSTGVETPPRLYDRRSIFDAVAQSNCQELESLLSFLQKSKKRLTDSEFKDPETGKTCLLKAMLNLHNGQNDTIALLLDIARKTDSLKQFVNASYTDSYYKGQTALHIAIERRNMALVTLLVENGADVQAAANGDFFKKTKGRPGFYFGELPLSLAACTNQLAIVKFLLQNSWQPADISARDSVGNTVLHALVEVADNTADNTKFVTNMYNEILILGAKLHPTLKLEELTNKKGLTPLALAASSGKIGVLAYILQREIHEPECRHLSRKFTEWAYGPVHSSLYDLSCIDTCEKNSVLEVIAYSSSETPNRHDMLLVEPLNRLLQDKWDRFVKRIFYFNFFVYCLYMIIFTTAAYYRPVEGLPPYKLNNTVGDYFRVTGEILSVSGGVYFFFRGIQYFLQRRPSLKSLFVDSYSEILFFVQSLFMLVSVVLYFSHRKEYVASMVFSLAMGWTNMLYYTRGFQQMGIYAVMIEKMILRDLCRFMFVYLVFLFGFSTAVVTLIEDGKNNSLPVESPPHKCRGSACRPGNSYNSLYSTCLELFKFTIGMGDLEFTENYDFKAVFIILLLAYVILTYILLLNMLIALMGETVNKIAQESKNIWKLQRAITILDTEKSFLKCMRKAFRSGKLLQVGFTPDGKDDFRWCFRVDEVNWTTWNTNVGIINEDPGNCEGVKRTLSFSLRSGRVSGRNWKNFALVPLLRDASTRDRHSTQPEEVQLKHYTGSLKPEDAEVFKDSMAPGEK
Summary of the method: (§1)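 mTRPV1-transfected HEK293 cells; Ca2+ influx followed over time and quantified as area under the curve; capsaicin as positive control. Experiments repeated twice, each in triplicate.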

[2] = molecular target: T1, Prostaglandin G/H synthase 1 (Ovis aries) (UniProt P05979); test: Inhibition of ovine COX1 at 100 uM using arachidonic acid as substrate after 2 mins by fluorometric substrate-based fluorescence assay relative to control
T1 sequence (whole entry): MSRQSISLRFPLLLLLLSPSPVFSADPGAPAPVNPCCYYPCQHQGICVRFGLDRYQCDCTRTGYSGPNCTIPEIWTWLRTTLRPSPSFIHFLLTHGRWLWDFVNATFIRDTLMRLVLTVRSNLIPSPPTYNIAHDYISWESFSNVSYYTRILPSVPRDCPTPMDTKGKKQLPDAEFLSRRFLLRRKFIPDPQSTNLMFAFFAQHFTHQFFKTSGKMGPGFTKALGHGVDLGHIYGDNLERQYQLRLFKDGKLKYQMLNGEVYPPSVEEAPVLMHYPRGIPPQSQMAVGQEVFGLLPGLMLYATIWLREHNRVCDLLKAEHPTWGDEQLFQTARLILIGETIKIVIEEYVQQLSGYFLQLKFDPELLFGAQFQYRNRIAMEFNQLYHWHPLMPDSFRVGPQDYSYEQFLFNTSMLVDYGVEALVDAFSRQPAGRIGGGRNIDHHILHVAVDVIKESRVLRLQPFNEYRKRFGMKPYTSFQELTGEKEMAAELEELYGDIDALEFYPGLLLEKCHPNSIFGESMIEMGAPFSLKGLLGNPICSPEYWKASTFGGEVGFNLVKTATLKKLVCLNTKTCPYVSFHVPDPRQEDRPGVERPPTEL

[3] = molecular target: T2, Prostaglandin G/H synthase 2 (Homo sapiens) (UniProt P35354); conditions: at 100 µM
T2 sequence (whole entry): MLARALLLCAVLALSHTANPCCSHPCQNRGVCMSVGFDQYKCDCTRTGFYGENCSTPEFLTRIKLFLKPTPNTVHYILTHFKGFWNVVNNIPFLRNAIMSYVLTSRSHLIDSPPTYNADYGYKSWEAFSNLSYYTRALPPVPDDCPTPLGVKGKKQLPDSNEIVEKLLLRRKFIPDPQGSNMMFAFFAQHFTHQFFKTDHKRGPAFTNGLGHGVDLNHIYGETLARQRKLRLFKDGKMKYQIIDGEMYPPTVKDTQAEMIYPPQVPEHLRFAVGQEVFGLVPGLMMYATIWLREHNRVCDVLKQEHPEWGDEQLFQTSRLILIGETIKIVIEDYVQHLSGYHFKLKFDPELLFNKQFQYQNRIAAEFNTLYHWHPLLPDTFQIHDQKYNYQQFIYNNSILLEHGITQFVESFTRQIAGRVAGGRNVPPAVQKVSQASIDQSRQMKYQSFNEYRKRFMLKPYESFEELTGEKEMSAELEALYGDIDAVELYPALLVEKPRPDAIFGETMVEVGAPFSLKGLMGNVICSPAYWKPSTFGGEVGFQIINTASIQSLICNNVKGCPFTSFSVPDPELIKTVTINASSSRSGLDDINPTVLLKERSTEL

Rattus norvegicus [4] = test: Induction of mechanical allodynia in Sprague-Dawley rat assessed as decrease in withdrawal threshold at 1 ug administered as intraplantar injection measured up to 150 mins post dose by Von Frey assay; set-up: scale not given: the % may be the effect or the level left; conditions: in vivo, other, 2.5 h
Summary of the method: (§2)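 Naive male Sprague Dawley rats, n = 6; methyl esters given by intraplantar injection in 1:9 EtOH/saline. Mechanical withdrawal thresholds measured with an electronic von Frey aesthesiometer over a time course, ipsilateral and contralateral paws. Data analysed by two-way ANOVA with Holm-Sidak post hoc test.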

Rattus norvegicus [5] = test: Induction of mechanical allodynia in Sprague-Dawley rat assessed as decrease in withdrawal threshold at 100 ng administered as intraplantar injection by Von Frey assay relative to control; set-up: scale not given: the % may be the effect or the level left; conditions: in vivo, other; summary of the method: as §2
[6] = molecular target: Transient receptor potential cation channel subfamily V member 1 (Mus musculus) (UniProt Q704Y3); test: Agonist activity at recombinant mouse TRPV1 expressed in HEK293 cells assessed as increase in calcium influx up to 10 uM measured for 380 sec by Fluo-4 dye based FLIPR assay; assay type: cell-based; summary of the method: as §1
Rattus norvegicus [7] = test: Induction of mechanical allodynia in Sprague-Dawley rat assessed as decrease in contralateral hind paw withdrawal threshold at 3 ug administered as intraplantar injection measured up to 150 mins post dose by Von Frey assay; conditions: in vivo, other, 2.5 h; summary of the method: as §2
Rattus norvegicus [8] = test: Induction of mechanical allodynia in Sprague-Dawley rat assessed as decrease in ipsilateral hind paw withdrawal threshold administered as intraplantar injection measured up to 150 mins post dose by Von Frey assay; conditions: in vivo, other, 2.5 h; summary of the method: as §2

Row | Compound | Activity [1] | inhibition [2] [%] | inhibition [3] [%] | Activity (Rattus norvegicus [4]) | Activity (Rattus norvegicus [5]) [%] | Activity [6] | Activity (Rattus norvegicus [7]) | Activity (Rattus norvegicus [8])
1 | O=C(O)CC/C=C\C/C=C\C/C=C\C/C=C\C/C=C\C/C=C\CCO | Active | 38.1 | 1 | Non-Toxic | – | – | – | –
2 | CCCCC[C@H](O)/C=C/[C@H]1[C@H](O)CC(=O)[C@@H]1C/C=C\CCCC(=O)O [DINOPROSTONE] | – | – | – | – | 60 | – | – | –
3 | O=C(O)CCC/C=C\C/C=C\C/C=C\C/C=C\C/C=C\CCO | Active | 37.1 | 0 | Non-Toxic | – | – | – | –
4 | O=C(O)CCC/C=C\C/C=C\C/C=C\C/C=C\CCCCCO | – | 27.5 | 0 | 30% | – | inactive | Non-Toxic | Dose-dependent effect
